SMILES strings stand for the structures.

Trypanothione reductase, sequence (P28593 whole entry): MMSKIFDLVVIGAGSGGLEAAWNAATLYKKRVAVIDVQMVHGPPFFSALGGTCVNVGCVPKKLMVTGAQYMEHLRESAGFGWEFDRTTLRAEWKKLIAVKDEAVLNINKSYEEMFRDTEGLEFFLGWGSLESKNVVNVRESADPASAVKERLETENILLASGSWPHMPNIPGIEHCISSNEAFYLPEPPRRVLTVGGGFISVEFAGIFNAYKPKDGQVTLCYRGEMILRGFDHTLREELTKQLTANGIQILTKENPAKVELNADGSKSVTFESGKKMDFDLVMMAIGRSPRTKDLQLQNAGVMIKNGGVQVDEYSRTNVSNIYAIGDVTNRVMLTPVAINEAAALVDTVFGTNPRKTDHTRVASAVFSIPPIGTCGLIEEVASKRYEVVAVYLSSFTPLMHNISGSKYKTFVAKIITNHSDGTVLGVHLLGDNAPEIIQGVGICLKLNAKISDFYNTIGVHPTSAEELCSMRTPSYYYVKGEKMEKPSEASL

This assay addresses Trypanothione reductase (Trypanosoma cruzi, UniProt P28593). Description: The compound was evaluated for inhibition of trypanothione reductase enzyme. In outline:
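Substrate oxidised trypanothione at six levels spanning 0.25–5 × Km, with inhibitor at four experimentally chosen concentrations. Each condition run in triplicate. Ki obtained by fitting rates to the noncompetitive inhibition equation v = Vmax[S]/(1+[I]/Ki)/(Km+[S]).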
As to `COc1ccc2[nH]cc(CC(=O)NCCCNCCCCNCCCNC(=O)Cc3c[nH]c4ccc(OC)cc34)c2c1`, the Ki came out at 280 nM.

For `O=C(NCCCCNCCCNC(=O)c1cnc2cc(C(F)(F)F)ccc2c1O)c1cnc2cc(C(F)(F)F)ccc2c1O`, affinity was put at a Ki of 850 nM.

As for `O=C(CCc1c[nH]c2ccccc12)NCCCNCCCCNCCCNC(=O)CCc1c[nH]c2ccccc12`, the Ki worked out at 350 nM.

Turning to `O=C(Cc1c[nH]c2ccccc12)NCCCNCCCCNCCCNC(=O)Cc1c[nH]c2ccccc12`, the Ki worked out at 390 nM.

`O=C(Cc1c[nH]c2ccc(Br)cc12)NCCCNCCCCNCCCNC(=O)Cc1c[nH]c2ccc(Br)cc12` returned a Ki of 76 nM.

On to `O=C(CCCc1c[nH]c2ccccc12)NCCCNCCCCNCCCNC(=O)CCCc1c[nH]c2ccccc12`, for which the Ki came to 1260 nM.

`O=C(NCCCNCCCCNCCCNC(=O)c1cnc2cc(C(F)(F)F)ccc2c1O)c1cnc2cc(C(F)(F)F)ccc2c1O` returned a Ki of 750 nM.

With `O=C(CCc1ccc(O)c(O)c1)NCCCNCCCCNCCCNC(=O)CCc1ccc(O)c(O)c1` [KUKOAMINE A], affinity was put at a Ki of 1390 nM.

A word on the Ki: it is the equilibrium dissociation constant of an inhibitor or competing ligand from its target. The low end stands for higher affinity, the high end for lower affinity.

For the origin of these results see ChEMBL document CHEMBL1132785, “Optimising inhibitors of trypanothione reductase using solid-phase chemistry” (Bioorg Med Chem Lett, 2000).
